This series concerns MS2 coat protein. The experiment in a line: apparent Kd, MS2 coat protein; higher = weaker binding; RNA-MaP array; FMN 200 µM where present. An outline of the steps:
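Green signal from SNAP-549-labelled MS2 coat protein was normalised to red-channel RNA signal and to the median Fmax of control clusters. The protein was titrated from 0.7 or 1.5 nM, doubling to 3 µM, without and then with constant ligand, over designs transcribed by stalled E. coli RNA polymerase on Illumina sequencing-chip clusters, in 100 mM Tris-HCl pH 7.5, 80 mM KCl, 4 mM MgCl2, BSA, DTT, yeast tRNA and Tween-20. The apparent Kd is the median of filtered per-cluster binding-curve fits.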

The mark [1] stands for this setting: designed as: ON switch for flavin mononucleotide, no ligand.
[2] abbreviates: ligand present: flavin mononucleotide, designed as: ON switch for flavin mononucleotide.
The mark [3] stands for this setting: designed as: OFF switch for flavin mononucleotide, no ligand.
Setting [4] is: ligand present: flavin mononucleotide, designed as: OFF switch for flavin mononucleotide.

In the case of “CUCGGCGCACAGAAGGAUCGGUACAUGAGGAUCACCCAUGUAAGCAAAGAUAGGAUAUGUGGAGCUUACAGGGAAAUUGAACAA”, the “apparent Kd” value turned out to be 74.6 nM under setting [1] and 10.8 nM under setting [2].
Take “UUUUAACAUGAGGAUCACCCAUGUGAGGAUAUCGAAAUUUAUAUUAAUAUUUAUUUUUCGAGAAGGCACAUUUU”: the “apparent Kd” value was 164 nM under setting [3] and 159 nM under setting [4].
Taken in the same sequence, the figures for “GGGCAACAUGAGGAUCACCCAUGUGAGGAUAUGGGCCCGGGCCCGAAAGGGCCCGGGCCCAGAAGGCACAGCCC” were 17.9 nM and 17.1 nM.
For “GACAUUGACAAGAAGGCAAACAUGAGGAUCACCCAUGUUCUGCAUGUAUAUUGAGGAUAUUGCCAAUGUAUGUGGAUCACCCAA”, the “apparent Kd” value under setting [3] was determined as 6.25 nM and the “apparent Kd” value under setting [4] was determined as 15.2 nM.
On to “CCAUUCAGAGGAUAUGCGCAUAGAUAAGACUUUGUUUCUUAACAUGAGGAUCACCCAUGUAGAAGGCUGUACCC”, for which the “apparent Kd” value is, setting by setting: under setting [3], 24.1 nM; under setting [4], 21 nM.
Consider “AGCGUGUAAGGAUAUACGUCGGAUAGCGAAUGCUGUCCGUAGUAGAAGGUACAUGAGGAUCACCCAUGUGUCCA”, for which the “apparent Kd” value was determined as 25.1 nM under setting [3] and 94.1 nM under setting [4].
“UUUUGAUGAGGAUAUCGAGGUUAGUACAUGAGGAUCACCCAUGUUAUCCAGGUGUCGGUUCGAGAAGGUAUUGGAC”: the “apparent Kd” value under setting [3] was 18.5 nM and the “apparent Kd” value under setting [4] was 22.9 nM.
Take “AAACAUGUCCGAGGAUAUCUGGAAACAUUUUCAAGAGAAGGCGGACAUGAGGAUCACCCAUGUCUCUCCUCAUCAACUACAAAC”: the “apparent Kd” value by setting is: under setting [3], 8.57 nM; under setting [4], 53.2 nM.
Taken in the same sequence, the figures for “UGACUGCGUAGAAUUAGCAGCUGACAGGAUAUGACAUGAGGAUCACCCAUGUGAAAUAAGAAGAGUCAGAAGGGUCACGACACA” were 9.51 nM and 8.79 nM.
For “CGGGCGCCGAAGGGCGAAAGCCCACAUGAGGAUCACCCAUGUAGAAGGAGGGAAGAAACCAAAACCUAGGAUAUACAGGCGCCA”, in that order: 8.43 nM and 10.5 nM.
Turning to “GGAUUACAUGAGGAUCACCCAUGUGAGGAUAUCGAUGUCCUGUAAUUCGUGCGGGACUCGAGAAGGCACUUGGA”, the “apparent Kd” value reads like this: under setting [3], 51.3 nM; under setting [4], 168 nM.
“GCUAGUAUUGCAGGAUAUUGAGAAUAAUUAUUACAAGAAGGGCAUAACAUGAGGAUCACCCAUGUAUUCCUUAAUGAUACUAGC”: the “apparent Kd” value stood at 6.31 nM under setting [3] and 7.13 nM under setting [4].
For “GUCAUUAAACAGAAGGUGUUGUACAUGAGGAUCACCCAUGUUUAUCUAAUUAAAUUUGUAAUUAACAAGGAUAUGUACUAAUCG”, the “apparent Kd” value under setting [1] stood at 231 nM and the “apparent Kd” value under setting [2] was 131 nM.
Taken in the same sequence, the figures for “GUGCCUUGGGAGAAGGUAUUAAGCAAAGCAAUAUAAGGAUAUUCAUACCGGAAACGGACAUGAGGAUCACCCAUGUGGCACAAA” were 713 nM and 233 nM.
As for “GUCCAGUUAGGAUAUCAAUGCCACAACAUGAGGAUCACCCAUGUUUGGGUCCCUCACCAAUGAGAAGGAACGGGAC”, the “apparent Kd” value under setting [3] amounted to 34.7 nM and the “apparent Kd” value under setting [4] turned out to be 99.1 nM.
Taken in the same sequence, the figures for “ACCUCACAUGAGGAUCACCCAUGUCAGGAUAUACAAACCGUGAUAAGACACGGUCGUAGUAGAAGGGACUAUGG” were 69.5 nM and 24.9 nM.
For the sequence “AAAUUGCUAGAGGAUAUCGGAUAGGAUCUAUUGCGAGAAGGUUGGACAUGAGGAUCACCCAUGUUCUGUUGGGA”, the “apparent Kd” value is, setting by setting: under setting [3], 25.8 nM; under setting [4], 25.8 nM.
As to “UCACGGGAUUGAGGAUAUAUAUUAAUUUUUACAAUAGAAGGCAAAUUGUUAGUUUUUUCACUAUACAUGAGGAUCACCCAUGUU”, the “apparent Kd” value under setting [3] is 27.4 nM and the “apparent Kd” value under setting [4] was 25.1 nM.
Taken in the same sequence, the figures for “CAAGGCGGUGAAGGAUAUACACGGGCGUUGCCAAACAUGAGGAUCACCCAUGUAGAAGGUCACCCUGAGAAGGCUUUAUGCCUA” were 411 nM and 42.2 nM.
For the sequence “UGGUACAUCGGAGGAUAUCGUGUGUAAACAUGAGGAUCACCCAUGUCAUACGAGAGUAUGUAGAUCGAGAAGGCCGAUGUACCU”, the “apparent Kd” value under setting [1] came out at 16.7 nM and the “apparent Kd” value under setting [2] was 16.2 nM.

Values taken from the EternaBench riboswitch data.
